Assay results taken from ChEMBL document CHEMBL3112482, “Nonclassical antifolates, part 5. Benzodiazepine analogs as a new class of DHFR inhibitors: synthesis, antitumor testing and molecular modeling study” (Eur J Med Chem, 2014).

Tests used:
Format in all cases: functional
MDA-MB-435 = experiment: Growth inhibition of human MDA-MB-435 cells at 10 uM after 48 hrs; conditions: MDA-MB-435, 48 h, read-out: GI
In short: (§1)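 Single-dose primary screen in the NCI 60 human tumour cell line panel, run at the NCI facility. The panel covers nine subpanels: leukaemia, non-small cell lung, colon, CNS, melanoma, ovarian, renal, prostate and breast. Read-out was percent growth of treated cells, shown as a mean graph and reported as percent growth inhibition.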

M14 = experiment: Growth inhibition of human M14 cells at 10 uM after 48 hrs; conditions: M14, 48 h, read-out: GI; in short: as §1
Malme-3M = experiment: Growth inhibition of human MALME-3M cells at 10 uM after 48 hrs; conditions: read-out: GI; in short: as §1
LOX IMVI = experiment: Growth inhibition of human LOXIMVI cells at 10 uM after 48 hrs; conditions: read-out: GI; in short: as §1
U-251 = experiment: Growth inhibition of human U251 cells at 10 uM after 48 hrs; conditions: U-251, 48 h, read-out: GI
In short: (§2)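 NCI 60-cell-line disease-oriented human tumor panel, single-dose primary screen at 10 µM. Data given as mean-graph percent growth of treated cells, reported as percent growth inhibition (GI %).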

SF-295 = experiment: Growth inhibition of human SF295 cells at 10 uM after 48 hrs; conditions: SF-295, 48 h, read-out: GI; in short: as §2
HCT-15 = experiment: Growth inhibition of human HCT15 cells at 10 uM after 48 hrs; conditions: HCT-15, 48 h, read-out: GI; in short: as §1
HCT-116 = experiment: Growth inhibition of human HCT116 cells at 10 uM after 48 hrs; conditions: HCT-116, 48 h, read-out: GI; in short: as §1
COLO 205 = experiment: Growth inhibition of human COLO205 cells at 10 uM after 48 hrs; conditions: COLO 205, 48 h, read-out: GI; in short: as §1
NCI-H522 = experiment: Growth inhibition of human NCI-H522 cells at 10 uM after 48 hrs; conditions: NCI-H522, 48 h, read-out: GI; in short: as §1
NCI-H460 = experiment: Growth inhibition of human NCI-H460 cells at 10 uM after 48 hrs; conditions: NCI-H460, 48 h, read-out: GI; in short: as §1
[1] = Growth inhibition of human HOP92 cells at 10 uM after 48 hrs; conditions: HOP-92, 48 h, read-out: GI; in short: as §1
HOP-62 = experiment: Growth inhibition of human HOP62 cells at 10 uM after 48 hrs; conditions: HOP-62, 48 h, read-out: GI; in short: as §1
A549 = experiment: Growth inhibition of human A549 cells at 10 uM after 48 hrs; conditions: A549, 48 h, read-out: GI; in short: as §1
RPMI-8226 = experiment: Growth inhibition of human RPMI8226 cells at 10 uM after 48 hrs; conditions: RPMI-8226, 48 h, read-out: GI; in short: as §1
MDA-MB-468 = experiment: Growth inhibition of human MDA-MB-468 cells at 10 uM after 48 hrs; conditions: MDA-MB-468, 48 h, read-out: GI; in short: as §1
BT-549 = experiment: Growth inhibition of human BT549 cells at 10 uM after 48 hrs; conditions: BT-549, 48 h, read-out: GI; in short: as §1
ACHN = experiment: Growth inhibition of human ACHN cells at 10 uM after 48 hrs; conditions: read-out: GI; in short: as §1
A498 = experiment: Growth inhibition of human A498 cells at 10 uM after 48 hrs; conditions: A498, 48 h, read-out: GI; in short: as §1
UACC-62 = experiment: Growth inhibition of human UACC62 cells at 10 uM after 48 hrs; conditions: UACC-62, 48 h, read-out: GI; in short: as §2
[2] = Growth inhibition of human UACC257 cells at 10 uM after 48 hrs; conditions: UACC-257, 48 h, read-out: GI; in short: as §2
SK-MEL-5 = experiment: Growth inhibition of human SK-MEL-5 cells at 10 uM after 48 hrs; conditions: SK-MEL-5, 48 h, read-out: GI; in short: as §2
Cancer cell lines [3] = experiment: Ratio of 5-FU LC50 to compound LC50 for human breast cancer cells
In short: (§3)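 Compounds passing the NCI single-dose primary screen were retested across the 60 human tumour cell lines (nine subpanels) over a 5-log dose range. GI50, TGI and LC50 were recorded for each cell line, with 5-fluorouracil run as the reference drug. Subpanel values for compound and 5-FU were then compared.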

Cancer cell lines [4] = experiment: Ratio of 5-FU LC50 to compound LC50 for human ovarian cancer cells; in short: as §3
Cancer cell lines [5] = experiment: Ratio of 5-FU LC50 to compound LC50 for human CNS cancer cells; in short: as §3
Melanoma cell [6] = experiment: Ratio of 5-FU LC50 to compound LC50 for human melanoma cells; in short: as §3
Cancer cell lines [7] = experiment: Ratio of 5-FU LC50 to compound LC50 for human colon cancer cells; in short: as §3
Cancer cell lines [8] = experiment: Ratio of 5-FU TGI to compound TGI for human prostate cancer cells
Cancer cell lines [9] = experiment: Ratio of 5-FU TGI to compound TGI for human renal cancer cells
Cancer cell lines [10] = experiment: Ratio of 5-FU TGI to compound TGI for human CNS cancer cells
Melanoma cell [11] = experiment: Ratio of 5-FU TGI to compound TGI for human melanoma cells
Leukemia cell [12] = experiment: Ratio of 5-FU TGI to compound TGI for human leukemia cells
Cancer cell lines [13] = experiment: Ratio of 5-FU GI50 to compound GI50 for human breast cancer cells; in short: as §3
Cancer cell lines [14] = experiment: Ratio of 5-FU GI50 to compound GI50 for human prostate cancer cells; in short: as §3
Cancer cell lines [15] = experiment: Ratio of 5-FU GI50 to compound GI50 for human ovarian cancer cells; in short: as §3
Melanoma cell [16] = experiment: Ratio of 5-FU GI50 to compound GI50 for human melanoma cells; in short: as §3
Cancer cell lines [17] = experiment: Ratio of 5-FU GI50 to compound GI50 for human CNS cancer cells; in short: as §3
Cancer cell lines [18] = experiment: Ratio of 5-FU GI50 to compound GI50 for human non-small cell lung cancer cells; in short: as §3
Leukemia cell [19] = experiment: Ratio of 5-FU GI50 to compound GI50 for human leukemia cells; in short: as §3
[20] = Cytotoxicity against human breast cancer cells at 10 uM after 48 hrs; conditions: Cancer cell lines; in short: as §1
[21] = Cytotoxicity against human renal cancer cells at 10 uM after 48 hrs; conditions: Cancer cell lines
[22] = Cytotoxicity against human melanoma cells at 10 uM after 48 hrs; conditions: Melanoma cell; in short: as §1
[23] = Cytotoxicity against human CNS cancer cells at 10 uM after 48 hrs; conditions: Cancer cell lines
[24] = Cytotoxicity against human colon cancer cells at 10 uM after 48 hrs; conditions: Cancer cell lines; in short: as §1
[25] = Cytotoxicity against human leukemia cells at 10 uM after 48 hrs; conditions: Leukemia cell
[26] = Cytotoxicity against human non-small cell lung cancer cells at 10 uM after 48 hrs; conditions: Cancer cell lines; in short: as §1
[27] = read-out: LC50 (the source's name)

**Q.** Which results are given for `COc1ccc(/C=C2\CCCc3c2nc(C)nc3-c2ccc(OC)cc2)cc1`?
**A.** inhibition of growth at 10 µM (MDA-MB-435): 40.5%; inhibition of growth at 10 µM (M14): < 30%; inhibition of growth at 10 µM (Malme-3M): < 30%; inhibition of growth at 10 µM (LOX IMVI): < 30%; inhibition of growth at 10 µM (U-251): < 30%; inhibition of growth at 10 µM (SF-295): < 30%; inhibition of growth at 10 µM (HCT-15): < 30%; inhibition of growth at 10 µM (HCT-116): < 30%; inhibition of growth at 10 µM (COLO 205): < 30%; inhibition of growth at 10 µM (NCI-H522): < 30%; inhibition of growth at 10 µM (NCI-H460): < 30%; inhibition of growth at 10 µM [1]: < 30%; inhibition of growth at 10 µM (HOP-62): < 30%; inhibition of growth at 10 µM (A549): < 30%; inhibition of growth at 10 µM (RPMI-8226): 50.1%; inhibition of growth at 10 µM (MDA-MB-468): < 30%; inhibition of growth at 10 µM (BT-549): < 30%; inhibition of growth at 10 µM (ACHN): < 30%; inhibition of growth at 10 µM (A498): < 30%; inhibition of growth at 10 µM (UACC-62): < 30%; inhibition of growth at 10 µM [2]: < 30%; inhibition of growth at 10 µM (SK-MEL-5): < 30%

**Q.** Which results are given for `COc1cc(/C=C2\CCCC3=C(c4cc(OC)c(OC)c(OC)c4)Nc4ccccc4N=C32)cc(OC)c1OC`?
**A.** inhibition of growth at 10 µM (MDA-MB-435): 96.8%; inhibition of growth at 10 µM (HCT-15): 93.9%; inhibition of growth at 10 µM (COLO 205): 99.8%; inhibition of growth at 10 µM [1]: < 30%; inhibition of growth at 10 µM (A549): 94.1%; RatioLC50 (Cancer cell lines [3]): 11; RatioLC50 (Cancer cell lines [4]): 11; RatioLC50 (Cancer cell lines [5]): 11; RatioLC50 (Melanoma cell [6]): 11; RatioLC50 (Cancer cell lines [7]): 11; Ratio (Cancer cell lines [8]): 11; Ratio (Cancer cell lines [9]): 11; Ratio (Cancer cell lines [10]): 11; Ratio (Melanoma cell [11]): 11; Ratio (Leukemia cell [12]): 11; RatioGI50 (Cancer cell lines [13]): 11; RatioGI50 (Cancer cell lines [14]): 11; RatioGI50 (Cancer cell lines [15]): 11; RatioGI50 (Melanoma cell [16]): 11; RatioGI50 (Cancer cell lines [17]): 11; RatioGI50 (Cancer cell lines [18]): 11; RatioGI50 (Leukemia cell [19]): 11; GI50 [20]: 2.9 µM; LC50 (concentration killing 50% of cells) [20]: 89.4 µM; TGI [20]: 48.2 µM; CC50 [21]: 68.4 µM; GI50 [21]: 2.3 µM; TGI [21]: 20 µM; GI50 [22]: 1.7 µM; TGI [22]: 5.6 µM; CC50 [22, 27]: 71.4 µM; GI50 [23]: 6.8 µM; TGI [23]: 94.3 µM; CC50 [23, 27]: > 100 µM; GI50 [24]: 1.6 µM; TGI [24]: 5.2 µM; CC50 [24, 27]: 36.4 µM; GI50 [25]: 1.4 µM; LC50 [25]: > 100 µM; TGI [25]: 5 µM; GI50 [26]: 2.8 µM; TGI [26]: 28 µM; CC50 [26, 27]: 73.6 µM; inhibition of growth at 10 µM [2]: 83.8%
